Measurements published in article PMC5508335 (Journal of Veterinary Internal Medicine, 2017).
Like-named read-outs stand apart in the source and are kept apart here.

How the values were obtained:
[1] = test system: adrenal cortisol production; assay: ACTH stimulation test, serum cortisol by radioimmunoassay; format: in vivo, dog; settings: ± SEM
Procedure, shortened: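 Dogs: 5 healthy controls and 10 previously diagnosed with hyperadrenocorticism. Each dog had two ACTH stimulation tests, one with a reference tetracosactrin product (0.04 mL/kg IV) and one with the test ACTH preparation (0.08 mL/kg IV). Blood was drawn just before injection and 60 minutes after. Serum cortisol was measured by validated radioimmunoassay and reported as mean ± SEM.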

[2] = test system: Dobermans with CHF due to DCM; assay: Randomized placebo-controlled survival trial in Dobermans with CHF due to DCM; format: in vivo, dog; settings: 50 mg twice daily plus standard therapies; 34 dogs; time to cardiac death
[3] = test system: healthy purpose-bred dogs; assay: Isoglycemic clamp in healthy dogs; format: in vivo, dog; settings: 2.4 nmol/kg SC
[4] = test system: dogs with pulmonic stenosis; format: in vivo, dog
healthy dogs = assay: Endoscopy of upper gastrointestinal tract after 28 days of therapy; format: in vivo, dog; settings: day 28; PO daily
Procedure, shortened: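 Fifteen healthy dogs were randomized to five PO regimens for 28 days: aspirin 2 mg/kg/d, clopidogrel 2–3 mg/kg/d, prednisone 2 mg/kg/d, prednisone plus aspirin, or prednisone plus clopidogrel. The upper gastrointestinal tract was then assessed.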

[5] = test system: dogs with hypoadrenocorticism; format: in vivo, dog
[6] = test system: canine osteosarcoma cell lines; assay: Combination with MCT1/4 small molecule inhibitors in canine osteosarcoma cells; format: cell-based, dog
[7] = format: in vivo, cats; settings: one 1.87 mg oral dose
[8] = test system: beagles with and without MVMD; assay: Dobutamine stress echocardiography in beagles with mitral valve disease; format: in vivo, dog
healthy beagles = assay: Serum cPLI after high-dose prednisolone in healthy beagles; format: in vivo, dog; settings: 4 mg/kg/day SC for 2 or 3 weeks; six beagles
[9] = test system: dogs with idiopathic IMPA; assay: Retrospective outcome of dogs with idiopathic IMPA; settings: dog, in vivo
[10] = test system: platelet function (closure time)
platelet function = assay: PFA-100 closure time, antiplatelet responder status; format: in vivo, dog
Procedure, shortened: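 Fifteen healthy dogs received PO aspirin 2 mg/kg/d, clopidogrel 2–3 mg/kg/d, or either drug combined with prednisone 2 mg/kg/d for 28 days. Responders were defined by PFA closure time: above 300 sec for aspirin, or more than 30% above baseline for clopidogrel. Responder status was compared among groups by Fisher's exact test, with P < 0.05 as significant.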

platelet aggregation = settings: cats with cardiovascular disease already receiving clopidogrel, n = 3
[11] = test system: fecal microbiota of healthy dogs; assay: Fecal microbiota qPCR Dysbiosis Index after oral tylosin; format: in vivo, dog; settings: 20 mg/kg q12 hr for 7 days
Procedure, shortened: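 Ten healthy pet dogs were randomized double-blind to oral test compound at 20 mg/kg (n = 6) or placebo capsule (n = 4), given q12 hr for 7 days. Dogs stayed on their usual diet. Fecal samples were taken on days 0, 7, 10, 21 and 63, and a fecal score (1–7) was recorded daily during dosing.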

canine leukocytes = assay: LPS-stimulated leukocyte cytokine production in whole blood; format: cell-based, dog; settings: 10^−7 M, 24 h
Procedure, shortened: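 Blood from eight healthy adult dogs was incubated with test compound (10−7 M) or control for 24 h. Leukocytes were then stimulated with LPS, and TNF and IL-10 production were measured by a canine-specific multiplex assay.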

[12] = test system: dogs given PEG before colonoscopy; assay: Anti-emetic before orogastric PEG administration; format: in vivo, dog
Procedure, shortened: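 46 dogs with naturally occurring disease needed PEG bowel cleansing before colonoscopy. They were randomized to one of two anti-emetics given SC 30 minutes before orogastric-tube PEG at 66 ml/kg. PEG was repeated 2 hours later without repeating the anti-emetic. Administration was by or under supervision of blinded authors. Vomiting and regurgitation were recorded after each PEG dose.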

[13] = test system: dogs with ventricular tachyarrhythmias; assay: Echocardiogram and 5-minute ECG before and after oral sotalol; format: in vivo, dog
RBCs = assay: Lysis of canine RBCs by DMSO diluted in PBS; format: cell-based, dog
[14] = test system: dogs with gastrointestinal stromal tumors; assay: Retrospective evaluation of toceranib in canine GIST; format: in vivo, dog
canine complement = format: biochemical, dog; settings: dose curves, at the doses evaluated
[15] = G2 MVMD, DIVEd/Ao less than 2.8

corticotropin (SYSMEHFRWGKPVGKKRRPVKVYPNGAEDESAEAFPLEF; Corticotropin; UniProt P01189 138-176, looked up) [Acthelea]
post-ACTH serum cortisol ([1]; control group, 5 healthy dogs, 60 minute post IV): 9.00 ± 0.71 µg/dL
after ACTH serum cortisol ([1]; treated group, 10 dogs with hyperadrenocorticism on trilostano): 7.90 ± 2.1 µg/dL

CC(=O)S[C@@H]1CC2=CC(=O)CC[C@]2(C)[C@H]2CC[C@@]3(C)[C@@H](CC[C@@]34CCC(=O)O4)[C@H]12 [spironolactone]
median survival time [2]: 183 days

Insulin glargine [Toujeo]
dogs with peakless time-action profile [3]: 4/8
duration of action, median [3]: 16.3 h
peak of action, median [3]: 6.3 h
Median onset of action ([3]; 8 healthy dogs): 4.0 h

Oc1ccc2c(c1)[C@@]13CCCC[C@@]1(O)[C@@H](C2)N(CC1CCC1)CC3 [butorphanol]
heart rate, mean %change ± SD ([4]; 5 minutes post-butorphanol 0.2–0.25 mg/kg IV, n = 18 dogs): −21% ± 16

CC(C)NCC(O)COc1ccc(CC(N)=O)cc1 (centres unmarked) [atenolol]
maxPG, mean %change ± SD ([4]; 2–3 weeks post-atenolol 1–1.5 mg/kg q12): −15% ± 9
heart rate, mean %change ± SD ([4]; 2–3 weeks post-atenolol 1–1.5 mg/kg q12, n = 18): −17% ± 13
Percent change in VTI ratio ([4]; post-atenolol): 6% ± 12

C[C@]12C=CC(=O)C=C1CC[C@@H]1[C@@H]2C(=O)C[C@@]2(C)[C@H]1CC[C@]2(O)C(=O)CO [P, prednisone]
dogs with endoscopic lesions (healthy dogs): 1/3

CC(C)(C)C(=O)OCC(=O)[C@H]1CC[C@H]2[C@@H]3CCC4=CC(=O)CC[C@]4(C)[C@H]3CC[C@]12C [DOCP]
median time between the DOCP and CHF ([5]; 12 dogs, range 1-29 days): 11 days
Median survival after the onset of CHF ([5]; HA/DOCP group): 953 days

CN(C)C(=N)N=C(N)N [metformin]
activity in the presence of MCT1 and MCT4 small molecule inhibitors [6]: Synergistic activity

CN1CCN2c3ncccc3Cc3ccccc3C2C1 (centres unmarked) [mirtazapine]
AUC, liver disease cats versus AMC cats [7]: not significantly different

CC(CCc1ccc(O)cc1)NCCc1ccc(O)c(O)c1 (centres unmarked) [dobutamine]
difference between pre and post stress EF% ([8]; G1 control group): 0.25 ± 0.08
difference between pre and post stress FS% ([8]; G1 control group, 5 then 10 μg/kg/minute infusion): 0.44 ± 0.14
difference between pre and post stress EF% [8, 15]: 0.30 ± 0.08
difference between pre and post stress FS% [8, 15]: 0.49 ± 0.13
difference between pre and post stress EF% ([8]; G3 MVMD, DIVEd/Ao above 2.8): 0.13 ± 0.09
difference between pre and post stress FS% ([8]; G3 MVMD, DIVEd/Ao above 2.8): 0.19 ± 0.14

C[C@]12C=CC(=O)C=C1CC[C@@H]1[C@@H]2[C@@H](O)C[C@@]2(C)[C@H]1CC[C@]2(O)C(=O)CO [prednisolone]
serum cPL concentration after versus before treatment (healthy beagles): significantly higher after than before treatment
dogs relapsed during tapering of medication [9]: 13/23
median treatment duration [9]: 397 days

COc1cccc2c1C(=O)c1c(O)c3c(c(O)c1C2=O)C[C@@](O)(C(=O)CO)C[C@@H]3O[C@H]1C[C@H](N)[C@H](O)[C@H](C)O1 [doxorubicin]
activity in the presence of MCT1 and MCT4 small molecule inhibitors [6]: Synergistic activity

COC(=O)[C@H](c1ccccc1Cl)N1CCc2sccc2C1 [clopidogrel]
dogs with endoscopic lesions (healthy dogs): 0/3
PFA-P2Y Closure Time ([10]; cats already receiving clopidogrel, n = 6): > 300 s
PFA-P2Y Closure Time ([10]; test repeated while receiving clopidogrel, n = 1): > 300 s
dogs classified as responders based on PFA closure times (platelet function; day 14): 3/3
dogs classified as responders based on PFA closure times (platelet function; day 28): 3/3
PW-AA %Aggregation (platelet aggregation): 4–19%

CC[C@H]1OC(=O)C[C@@H](O)[C@H](C)[C@@H](O[C@@H]2O[C@H](C)[C@@H](O[C@H]3C[C@@](C)(O)[C@@H](O)[C@H](C)O3)[C@H](N(C)C)[C@H]2O)[C@@H](CC=O)C[C@@H](C)C(=O)/C=C/C(C)=C/[C@@H]1CO[C@@H]1O[C@H](C)[C@@H](O)[C@@H](OC)[C@H]1OC [tylosin]
development of diarrhea [11]: None of the dogs in either group developed diarrhea
Dysbiosis Index, median ([11]; day 7, 6 dogs, day 0 −6.5): 2.9

C=C1/C(=C\C=C2/CCC[C@]3(C)[C@@H]([C@H](C)CCCC(C)(C)O)CC[C@@H]23)C[C@@H](O)C[C@@H]1O [calcitriol]
LPS-stimulated IL-10 production, mean±SD (canine leukocytes; control 551 ± 323): 791 ± 386 pg/mL
LPS-stimulated leukocyte TNF production, mean±SD (canine leukocytes; eight dogs, control 1694 ± 1023): 823 ± 862 pg/mL

CCN(CC)CCNC(=O)c1cc(Cl)c(N)cc1OC [metoclopramide]
incidence of regurgitation ([12]; PEG Dose 1): 52.4%
incidence of vomiting ([12]; PEG Dose 1, anti-emetic SC 30 minutes before): 23.8%
incidence of regurgitation ([12]; PEG Dose 2): 31.6%
incidence of vomiting ([12]; PEG Dose 2): 21.1%

CC(C)NCC(O)c1ccc(NS(C)(=O)=O)cc1 (centres unmarked) [sotalol]
EF, mean percent change ± SD ([13]; 2–3 hours post-sotalol): −13 ± 16%
FS, mean percent change ± SD ([13]; 2–3 hours post-sotalol): −14 ± 11%
LVSA, mean percent change ± SD ([13]; 2–3 hours post-sotalol): −10 ± 12%
heart rate, mean percent change ± SD ([13]; 2–3 hours post-sotalol 2.5 ± 0.2 mg/kg PO, n = 27): −18 ± 16%

CC(=O)Oc1ccccc1C(=O)O [A, aspirin]
dogs with endoscopic lesions (healthy dogs): 1/3
dogs classified as responders based on PFA closure times (platelet function; day 14): 2/3
dogs classified as responders based on PFA closure times (platelet function; day 28): 1/3

C[S+](C)[O-] [DMSO]
lysis of RBCs (RBCs; 10, 20, 70 and 80% DMSO): no hemolysis
lysis of RBCs (RBCs; 30, 40 and 90% DMSO): mild hemolysis
lysis of RBCs (RBCs; 50 and 100% DMSO): moderate hemolysis
lysis of RBCs (RBCs; 60% DMSO (diluted in PBS)): marked hemolysis

Cc1[nH]c(/C=C2\C(=O)Nc3ccc(F)cc32)c(C)c1C(=O)NCCN1CCCC1 [toceranib]
dogs experiencing adverse events ([14]; 16/28, majority Grade 1 or 2 gastrointestinal toxicities): 57%
Clinical benefit (CB) ([14]; all dogs, 26/28): 93%
Clinical benefit (CB) ([14]; dogs with gross disease, 5/7): 71%
Clinical benefit (CB) ([14]; dogs with microscopic disease): 21/21

B1: C1‐INH: human recombinant C1-esterase Inhibitor (protein, UniProt P05155 23-500, looked up)
Plasma protease C1 inhibitor: NPNATSSSSQDPESLQDRGEGKVATTVISKMLFVEPILEVSSLPTTNSTTNSATKITANTTDEPTTQPTTEPTTQPTIQPTQPTTQLPTDSPTQPTTGSFCPGPVTLCSDLESHSTEAVLGDALVDFSLKLYHAFSAMKKVETNMAFSPFSIASLLTQVLLGAGENTKTNLESILSYPKDFTCVHQALKGFTTKGVTSVSQIFHSPDLAIRDTFVNASRTLYSSSPRVLSNNSDANLELINTWVAKNTNNKISRLLDSLPSDTRLVLLNAIYLSAKWKTTFDPKKTRMEPFHFKNSVIKVPMMNSKKYPVAHFIDQTLKAKVGQLQLSHNLSLVILVPQNLKHRLEDMEQALSPSVFKAIMEKLEMSKFQPTLLTLPRIKVTTSQDMLSIMEKLEFFDFSYDLNLCGLTEDPDLQVSAMQHQTVLELTETGVEAAAASAISVARTLLVFEVQQPFLFVLWDQQHKFPVFMGRVYDPRA
inhibition of canine complement-mediated hemolysis (canine complement): dose‐dependent inhibition
